Results of several laboratories.
Compare with care: the assays were run in different laboratories.
MMP13: Collagenase 3 (MMP13, Homo sapiens, UniProt P45452)
LNPEP: Leucyl-cystinyl aminopeptidase (LNPEP, Homo sapiens, UniProt Q9UIQ6)
Kcna3: Potassium voltage-gated channel subfamily A member 3 (Kcna3, Mus musculus, UniProt P16390)
Papain: Papain (Carica papaya, UniProt P00784)
SLCO1B1: Solute carrier organic anion transporter family member 1B1 (SLCO1B1, Homo sapiens, UniProt Q9Y6L6)
CHRM1: Muscarinic acetylcholine receptor M1 (CHRM1, Homo sapiens, UniProt P11229)
Cruzipain: Cruzipain (Trypanosoma cruzi, UniProt P25779)
JAK1: Tyrosine-protein kinase JAK1 (JAK1, Homo sapiens, UniProt P23458)
PBRM1 bromodomain: Protein polybromo-1, bromodomain (PBRM1, Homo sapiens, UniProt Q86U86)

| SMILES | target | assay | test system | setting | IC50 [µM] |
| --- | --- | --- | --- | --- | --- |
| Cn1cc(-c2cc3cc(-c4cc(C(=O)NCc5ccc(C(=O)O)cc5)nn4C)ccc3[nH]2)cn1 | MMP13 | enzyme activity, inhibitor, FRET | – | – | 0.0016 |
| Cc1cc(S(=O)(=O)Nc2cccc(-c3nnn[nH]3)c2)ccc1C(F)(F)F | LNPEP | enzyme activity, inhibitor, fluorescence | – | – | 2.3 |
| Nc1nc2ccc(OC(F)(F)F)cc2s1 | Kcna3 | ion current, inhibitor, patch clamp | – | – | 50 |
| O=S(=O)(Nc1cccc(-c2nnn[nH]2)c1)c1ccc(Cl)c(Cl)c1Cl | LNPEP | enzyme activity, inhibitor, fluorescence | – | – | 1.2 |
| CCCC[C@H](NC(=O)[C@H](C)c1c(C)[nH]c2ccc(O)cc12)c1ncc(-c2cc3ccccc3nc2OC)[nH]1 | Histone deacetylase 11 (HDAC11, Homo sapiens, UniProt Q96DB2) | enzyme activity, inhibitor | – | – | 0.1 |
| O=C(N[C@@H](Cc1ccccc1)C(=O)c1noc(-c2ccccc2)n1)[C@H](Cc1ccccc1)NC(=O)N1CCOCC1 | Papain | enzyme activity, inhibitor | – | pH 6.5, with preincubation | 0.2 |
| O=C1Nc2ccccc2C1=O | Aldehyde dehydrogenase, mitochondrial (ALDH2, Homo sapiens, UniProt P05091) | enzyme activity, inhibitor, absorbance | – | – | > 160 |
| Nc1nc(N)c2nc(CNc3ccc(C(=O)NCCc4ccccc4)cc3)cnc2n1 | Cytochrome P450 3A4 (CYP3A4, Homo sapiens, UniProt P08684) | enzyme activity, inhibitor, luciferase | – | – | 11.2 |
| O=S(=O)(Nc1cccc(-c2nnn[nH]2)c1)c1ccc(Br)cc1F | LNPEP | enzyme activity, inhibitor, fluorescence | – | – | 5.5 |
| Oc1ccc(/C=C/c2cc(O)cc(O)c2)cc1 | SLCO1B1 | transporter uptake, inhibitor, fluorescence | CHO | 30 min, pH 7.4 | 11.2 |
| CCn1ncc2c1-c1cnc(N)c(c1)O[C@H](C)c1cc(F)ccc1-c1nn(C)nc1C2 | Insulin receptor (INSR, Homo sapiens, UniProt P06213) | enzyme activity, inhibitor, radiometric | – | – | 1.14 |
| CCn1c(-c2nc3cc(C(=O)N4CCC[C@@H](N)C4)cc(OC)c3n2C)cc2cccnc21 | CHRM1 | calcium signal, antagonist, fluorescence | – | – | 63.1 |
| O=C(COc1ccccc1Br)NCCc1nc2ccccc2[nH]1 | Cruzipain | enzyme activity, inhibitor | – | – | 0.4 |
| CCC1CN(C(=O)NCC(F)(F)F)CC1N(C)c1ncnc2[nH]ccc12 (centres unmarked) | JAK1 | enzyme activity, inhibitor, ADP detection | – | – | 0.93 |
| CC(C)C[C@H](NC(=O)[C@H]1O[C@@H]1C(=O)O)C(=O)NCCCCN=C(N)N | Papain | enzyme activity, inhibitor | – | – | 0.00015 |
| Cc1noc(-c2cc3cc(-c4nc(C(=O)NCc5ccccc5)[nH]c4C)ccc3[nH]2)n1 | MMP13 | enzyme activity, inhibitor, FRET | – | – | 0.0023 |
| CCOc1cc(CC(=O)N[C@@H](CC(C)C)c2ccccc2N2CCCCC2)ccc1C(=O)O | SLCO1B1 | transporter uptake, inhibitor, fluorescence | CHO | 30 min, pH 7.4 | 1.1 |
| Cc1noc(-c2cc3cc(-c4nc(C(N)=O)[nH]c4C)ccc3[nH]2)n1 | MMP13 | enzyme activity, inhibitor, FRET | – | – | 0.016 |
| Cc1cc(N2CCc3c(c(C)nn3CC34CCC(NC(=O)[C@@H]5COCCN5)(CC3)CC4)C2)c2cnn(C)c2n1 | Toll-like receptor 7 (TLR7, Homo sapiens, UniProt Q9NYK1) | IL-6 release, inhibitor | – | – | 0.0007 |
| O=C(O[C@H]1[C@@H]2C=CO[C@@H](O[C@@H]3O[C@H](CO)[C@@H](O)[C@H](O)[C@H]3O)[C@@H]2[C@@]2(CO)O[C@@H]12)c1ccc(O)cc1 | SLCO1B1 | transporter uptake, inhibitor, radiometric | HEK293 | 10 min | 200 |
| O=S(=O)(Nc1cccc(-c2nnn[nH]2)c1)c1cc(C(F)(F)F)cc(C(F)(F)F)c1 | LNPEP | enzyme activity, inhibitor, fluorescence | – | – | 4.1 |
| CO[C@H]1/C=C/O[C@@]2(C)Oc3c(C)c(O)c4c(O)c(c(/C=N/N5CCN(C)CC5)c(O)c4c3C2=O)NC(=O)/C(C)=C\C=C\[C@H](C)[C@H](O)[C@@H](C)[C@@H](O)[C@@H](C)[C@H](OC(C)=O)[C@@H]1C | SLCO1B1 | transporter uptake, inhibitor, fluorescence | CHO | 30 min, pH 7.4 | 1.3 |

| SMILES | target | assay | test system | setting | IC50 [µM] |
| --- | --- | --- | --- | --- | --- |
| Cn1ccc2ccc(S(=O)(=O)Nc3cccc(-c4nnn[nH]4)c3)cc21 | LNPEP | enzyme activity, inhibitor, fluorescence | – | – | 12.7 |
| CCOc1ccc(C[C@@H](N)C(=O)N[C@@H](Cc2ccccc2)C(=O)NC2CCN(C(=N)N)CC2)cc1 | Coagulation factor XII, trypsin-like site (F12, Homo sapiens, UniProt P00748) | enzyme activity, inhibitor, fluorescence | – | – | > 10 |
| CN(C)CC#Cc1ccc2[nH]c3c(c2c1)-c1nc(N)ncc1CCC3 | Dual serine/threonine and tyrosine protein kinase (DSTYK, Homo sapiens, UniProt Q6XUX3) | enzyme activity, inhibitor, radiometric | – | – | > 10 |
| Cc1ncsc1-c1ccc(CNC(=O)[C@@H]2C[C@@H](O)CN2C(=O)[C@@H](NC(=O)C2(F)CC2)C(C)(C)C)c(OCCOCCOCCN2CCN(c3cc(-c4ccccc4O)nnc3N)CC2)c1 | PBRM1 bromodomain | cell-free assay, TR-FRET | – | – | 1.5 |
| Nc1ccccc1S(N)(=O)=O | SLCO1B1 | transporter uptake, inhibitor, fluorescence | CHO | 30 min, pH 7.4 | > 100 |
| COC(=O)c1nc(N)n(C(=O)c2ccc(C(C)(C)C)cc2)n1 | Coagulation factor XII (F12, Homo sapiens, UniProt P00748) | enzyme activity, inhibitor, absorbance | – | – | ~0.11 |
| Cc1ncsc1-c1ccc(CNC(=O)[C@@H]2C[C@H](O)CN2C(=O)[C@@H](NC(=O)C2(F)CC2)C(C)(C)C)c(OCCOc2ccc(CN3CCN(c4cc(-c5ccccc5O)nnc4N)CC3)cc2)c1 | PBRM1 bromodomain | cell-free assay, TR-FRET | – | – | 0.51 |
| O=c1ccc2c(OCCCCOc3cccc(O)c3)c3ccoc3cc2o1 | Kcna3 | ion current, inhibitor, patch clamp | – | – | 0.139 |
| O=S(=O)(Nc1cccc(-c2nnn[nH]2)c1)c1cc(Br)c(Cl)s1 | LNPEP | enzyme activity, inhibitor, fluorescence | – | – | 1.1 |
| Cn1nc(C(=O)NCc2ccc(C(=O)O)cc2)cc1-c1ccc2[nH]c(-c3ccncn3)cc2c1 | MMP13 | enzyme activity, inhibitor, FRET | – | – | 0.00081 |
| CCOC(=O)Nc1ccc2c(c1)N(C(=O)CCN1CCOCC1)c1ccccc1S2 | SLCO1B1 | transporter uptake, inhibitor, fluorescence | CHO | 30 min, pH 7.4 | 8.1 |
| O=S(=O)(Nc1cccc(-c2nnn[nH]2)c1)c1ccc(C(F)(F)F)c(F)c1 | LNPEP | enzyme activity, inhibitor, fluorescence | – | – | 7.5 |
| Cn1nc(C(=O)NCc2ccc(C(=O)O)cc2)cc1-c1ccc2[nH]c(-c3ccncc3)cc2c1 | MMP13 | enzyme activity, inhibitor, FRET | – | – | 0.00092 |
| CN(c1cccc(-c2nnn[nH]2)c1)S(=O)(=O)c1cc(Br)c(Cl)s1 | LNPEP | enzyme activity, inhibitor, fluorescence | – | – | 11.8 |
| O=C(CNC(=O)c1ccccc1)OC(C(=O)Nc1cc(C(F)(F)F)ccc1Cl)c1ccccc1 (centres unmarked) | Cruzipain | enzyme activity, inhibitor | – | – | 7 |
| CN1CCN(c2ccc(Nc3ncc4cc(C#N)c(=O)n(C5CCCC5)c4n3)cc2)CC1 | Calcium/calmodulin-dependent protein kinase type II subunit gamma (CAMK2G, Homo sapiens, UniProt Q13555) | enzyme activity, inhibitor | – | – | 3.87 |
| C[N+]1(C)CCC(OC(=O)C(c2ccccc2)c2ccccc2)CC1 | CHRM1 | ligand displacement, radioligand | – | – | 0.00364 |
| COc1ccc(Cl)cc1NC(=O)COC(=O)C(CC(C)C)N1C(=O)C2CC=CCC2C1=O (centres unmarked) | Cruzipain | enzyme activity, inhibitor | – | – | 13 |
| NCc1ccc(Nc2ncc(F)c(Nc3ccccc3)n2)cc1 | Serine/threonine-protein kinase PAK 4 (PAK4, Homo sapiens, UniProt O96013) | enzyme activity, inhibitor | – | lysate | > 10 |
| CC/C=C\C/C=C\C/C=C\C/C=C\C/C=C\CCCC(=O)O | DNA polymerase delta catalytic subunit (POLD1, Homo sapiens, UniProt P28340) | enzyme activity, inhibitor | – | – | 39.2 |
| Cc1noc(-c2cc3cc(-c4nc(C(=O)NCc5ccccn5)[nH]c4C)ccc3[nH]2)n1 | MMP13 | enzyme activity, inhibitor, FRET | – | – | 0.0031 |
| CCC1CN(C(=O)NCC(F)(F)F)CC1NCc1ccc(C)nc1-c1cnc2[nH]ccc2c1 (centres unmarked) | JAK1 | enzyme activity, inhibitor, ADP detection | – | – | 0.5 |
